According to ChEMBL document CHEMBL3120115, “Synthesis and biological evaluation of 2-oxonicotinonitriles and 2-oxonicotinonitrile based nucleoside analogues” (Eur J Med Chem, 2014):

Columns and labels:
Aspergillus viridinutans = assay: Antimicrobial activity against Aspergillus viridinutans at 250 ug/disc after 5 to 7 days by well diffusion method; format: functional; details: read-out: DIZ
Outline: (§1)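 Well diffusion assay. Bacteria were grown on nutrient agar and fungi on Czapek's-Dox agar; spores were inoculated into sterilized medium, dispersed and poured into plates. Compounds were dissolved in DMF at 250 mg/mL and loaded into 1 cm wells. Plates stood 24 h refrigerated for diffusion, then were incubated at 35 °C for 48 h (bacteria) or 28 °C for 5-7 days (fungi). Inhibition zone diameter was read in mm. DMF-only wells served as negative control.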

Aspergillus niger = assay: Antimicrobial activity against Aspergillus niger at 250 ug/disc after 5 to 7 days by well diffusion method; format: functional; details: read-out: DIZ; outline: as §1
Escherichia coli = assay: Antimicrobial activity against Escherichia coli at 250 ug/disc after 48 hrs by well diffusion method; format: functional; details: read-out: DIZ; outline: as §1
Bacillus subtilis = assay: Antimicrobial activity against Bacillus subtilis at 250 ug/disc after 48 hrs by well diffusion method; format: functional; details: read-out: DIZ; outline: as §1
[1] = Selectivity index, ratio of CC50 for cytotoxicity to EC50 for Influenza A virus H1N1; format: toxicity; details: read-out: Ratio CC50/EC50
Outline: (§2)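 CC50 is the concentration at which 50% of cells die, and EC50 is the concentration inhibiting 50% of viral infection. SI is calculated as the CC50/EC50 ratio.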

[2] = Selectivity index, ratio of CC50 for cytotoxicity to EC50 for HSV2; format: toxicity; details: read-out: Ratio CC50/EC50; outline: as §2
[3] = Selectivity index, ratio of CC50 for cytotoxicity to EC50 for HSV1; format: toxicity; details: read-out: Ratio CC50/EC50; outline: as §2
Influenza A virus [4] = assay: Antiviral activity against Influenza A virus H5N1 by cytopathy assay; format: functional, organism-based
Influenza A virus [5] = assay: Antiviral activity against Influenza A virus H1N1 by cytopathy assay; format: functional, organism-based
Influenza B virus = assay: Antiviral activity against Influenza B virus by cytopathy assay; format: functional, organism-based
Influenza A virus [6] = assay: Antiviral activity against Influenza A virus H3N2 by cytopathy assay; format: functional, organism-based
West Nile virus = assay: Antiviral activity against West Nile virus by visual/neutral red test; format: functional, organism-based
SARS-CoV [7] = assay: Antiviral activity against SARS coronavirus by visual/neutral red test; format: functional, organism-based; details: Severe acute respiratory syndrome-related coronavirus
Human alphaherpesvirus 1 = assay: Antiviral activity against HSV1 assessed as inhibition of viral infection; format: functional, organism-based
Human alphaherpesvirus 2 = assay: Antiviral activity against HSV2 assessed as inhibition of viral infection; format: functional, organism-based
Hepatitis C virus = assay: Antiviral activity against Hepatitis C virus assessed as inhibition of viral infection by RNA replicon assay; format: functional, organism-based, Hepacivirus hominis
Hepatitis B virus = assay: Antiviral activity against Hepatitis B virus assessed as inhibition of viral infection by DNA virion assay; format: functional, organism-based
[8] = Selectivity index, ratio of CC50 for cytotoxicity to EC50 for Influenza A virus H5N1; format: toxicity; details: read-out: Ratio CC50/EC50; outline: as §2
[9] = Selectivity index, ratio of CC50 for cytotoxicity to EC50 for Influenza A virus H3N2; format: toxicity; details: read-out: Ratio CC50/EC50; outline: as §2
[10] = Selectivity index, ratio of CC50 for cytotoxicity to EC50 for Influenza B virus; format: toxicity; details: read-out: Ratio CC50/EC50; outline: as §2
SARS-CoV [11] = assay: Antiviral activity against SARS coronavirus by visual method; format: functional, organism-based; details: Severe acute respiratory syndrome-related coronavirus
[12] = Selectivity index, ratio of CC50 for cytotoxicity to EC50 for SARS coronavirus; format: toxicity; details: read-out: Ratio CC50/EC50; outline: as §2

Compound | zone of inhibition at 250 µg/disc (Aspergillus viridinutans) [mm] | zone of inhibition at 250 µg/disc (Escherichia coli) [mm] | zone of inhibition at 250 µg/disc (Bacillus subtilis) [mm] | selectivity ratio [2] | selectivity ratio [3] | EC50 (Influenza A virus [4]) [µM] | EC50 (Influenza B virus) [µM] | EC50 (Influenza A virus [6]) [µM] | EC50 (Human alphaherpesvirus 1) [µM] | EC50 (Human alphaherpesvirus 2) [µM] | EC50 (Hepatitis C virus) [µM] | EC50 (Hepatitis B virus) [µM] | also measured
CC(C)c1ccc(-c2cc(-c3cccs3)n(COCCO)c(=O)c2C#N)cc1 | 6 | 0 | 23 | – | – | – | – | – | – | – | – | – | zone of inhibition at 250 µg/disc (Aspergillus niger): 7 mm
N#Cc1c(-c2ccc(Cl)cc2)cc(-c2ccccn2)n(CCCO)c1=O | 9 | 0 | 3 | – | – | – | – | – | – | – | – | – | –
C=CCOc1nc(-c2ccccn2)cc(-c2ccc(Cl)cc2)c1C#N | 7 | 0 | 1 | – | – | – | – | – | – | – | – | – | –
N#Cc1c(-c2ccc(Cl)cc2)cc(-c2ccccn2)[nH]c1=O | – | – | – | 1 | 1 | > 100 | > 36 | > 2.6 | > 300 | > 300 | > 100 | > 100 | selectivity ratio [1]: > 3.8; EC50 (Influenza A virus [5]): 26 µM; EC50 (West Nile virus): > 2.2 µM; EC50 (SARS-CoV [7]): > 0.32 µM
CC(C)c1ccc(-c2cc(-c3cccs3)[nH]c(=O)c2C#N)cc1 | – | – | – | 1 | 1 | 32 | 46 | 22 | > 300 | > 300 | > 100 | > 100 | selectivity ratio [8]: > 3.1; selectivity ratio [9]: > 4.5; selectivity ratio [10]: > 2.2; EC50 (West Nile virus): > 2.2 µM; EC50 (SARS-CoV [7]): > 26 µM
CC(=O)OC[C@H]1O[C@@H](n2c(-c3ccccn3)cc(-c3ccc(Cl)cc3)c(C#N)c2=O)[C@H](OC(C)=O)[C@@H](OC(C)=O)[C@@H]1OC(C)=O | – | – | – | 1 | 1 | 3.2 | > 3.2 | 24 | > 300 | > 300 | > 100 | > 100 | EC50 (SARS-CoV [11]): 8.3 µM; selectivity ratio [8]: 1.3; selectivity ratio [9]: > 4.2; selectivity ratio [12]: 4.3; EC50 (West Nile virus): > 5.1 µM
CC(=O)OC[C@H]1O[C@@H](n2c(-c3cccs3)cc(-c3cccs3)c(C#N)c2=O)[C@H](OC(C)=O)[C@@H](OC(C)=O)[C@H]1OC(C)=O | – | – | – | < 2.4 | < 2.4 | > 19 | > 12 | > 32 | > 60 | > 60 | > 100 | > 100 | selectivity ratio [12]: 1.9; EC50 (Influenza A virus [5]): > 28 µM; EC50 (West Nile virus): > 3.6 µM; EC50 (SARS-CoV [7]): 10 µM
C[C@@]1(O)[C@H](O)[C@@H](CO)O[C@H]1n1ccc(N)nc1=O | – | – | – | – | – | – | – | – | – | – | 1.6 | – | –
Nc1nc2c(ncn2COCCO)c(=O)[nH]1 [ACYCLOVIR] | – | – | – | > 10.4 | > 30.3 | – | – | – | 3.3 | 9.6 | – | – | –
CC1(C)S[C@@H]2[C@H](NC(=O)[C@H](N)c3ccccc3)C(=O)N2[C@H]1C(=O)O [AMPICILLIN] | – | 18 | 20 | – | – | – | – | – | – | – | – | – | –
CN(C)C=O [DIMETHYLFORMAMIDE] | 0 | 0 | 0 | – | – | – | – | – | – | – | – | – | zone of inhibition at 250 µg/disc (Aspergillus niger): 0 mm
CC1(C)O[C@@H]2C[C@H]3[C@@H]4C[C@H](F)C5=CC(=O)C=C[C@]5(C)[C@@]4(F)[C@@H](O)C[C@]3(C)[C@]2(C(=O)CO)O1 [FLUOCINOLONE ACETONIDE] | 31 | – | – | – | – | – | – | – | – | – | – | – | zone of inhibition at 250 µg/disc (Aspergillus niger): 22 mm
Nc1ccn([C@@H]2CS[C@H](CO)O2)c(=O)n1 [LAMIVUDINE] | – | – | – | – | – | – | – | – | – | – | – | 0.035 | –
NC(=O)c1ncn([C@@H]2O[C@H](CO)[C@@H](O)[C@H]2O)n1 [RIBAVIRIN] | – | – | – | – | – | 4.2 | 2.4 | 2 | – | – | – | – | selectivity ratio [8]: > 76; selectivity ratio [1]: > 32; selectivity ratio [9]: > 160; selectivity ratio [10]: > 130; EC50 (Influenza A virus [5]): 10 µM
